Results from ChEMBL document CHEMBL5038587, “Synthesis of Methoxy-, Methylenedioxy-, Hydroxy-, and Halo-Substituted Benzophenanthridinone Derivatives as DNA Topoisomerase IB (TOP1) and Tyrosyl-DNA Phosphodiesterase 1 (TDP1) Inhibitors and Their Biological Activity for Drug-Resistant Cancer” (J Med Chem, 2021).
Active and inactive are the calls of the source. No cut-off for these calls is given here.

Legend:
[1] = molecular target: T1, DNA topoisomerase 1 (Homo sapiens) (UniProt P11387); assay: Inhibition of recombinant TOP1 (unknown origin) at 1 uM using 3'-[32P]-labeled 117 bp DNA oligonucleotides as substrate incubated for 20 mins by PAGE analysis relative to CPT
T1 sequence (whole entry): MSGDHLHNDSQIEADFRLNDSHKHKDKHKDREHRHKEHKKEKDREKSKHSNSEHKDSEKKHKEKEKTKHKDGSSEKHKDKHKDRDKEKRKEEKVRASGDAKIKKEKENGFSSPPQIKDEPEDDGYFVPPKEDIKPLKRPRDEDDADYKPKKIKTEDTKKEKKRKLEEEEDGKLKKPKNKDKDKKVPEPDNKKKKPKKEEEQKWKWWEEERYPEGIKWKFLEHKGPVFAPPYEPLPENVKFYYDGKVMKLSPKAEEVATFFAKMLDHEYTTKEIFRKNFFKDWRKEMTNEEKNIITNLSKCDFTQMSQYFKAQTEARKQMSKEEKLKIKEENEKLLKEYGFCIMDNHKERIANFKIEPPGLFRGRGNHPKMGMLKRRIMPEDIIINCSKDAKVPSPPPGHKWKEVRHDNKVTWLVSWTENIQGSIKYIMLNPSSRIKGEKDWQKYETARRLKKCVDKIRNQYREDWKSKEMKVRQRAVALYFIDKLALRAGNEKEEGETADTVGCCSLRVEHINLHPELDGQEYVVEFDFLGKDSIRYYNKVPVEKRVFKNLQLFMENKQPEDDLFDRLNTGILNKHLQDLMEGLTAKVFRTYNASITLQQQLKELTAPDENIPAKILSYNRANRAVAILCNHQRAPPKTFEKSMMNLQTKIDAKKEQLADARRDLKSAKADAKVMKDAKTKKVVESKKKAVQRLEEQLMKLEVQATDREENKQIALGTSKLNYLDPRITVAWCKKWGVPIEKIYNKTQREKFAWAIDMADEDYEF
Outline: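 3'-[32P]-labeled 117 bp oligonucleotide (~2 nM) with recombinant TOP1 and compound, 25 °C, 20 min. Buffer: 10 mM Tris-HCl pH 7.5, 50 mM KCl, 5 mM MgCl2, 0.1 mM EDTA, BSA. Stopped with 0.5% SDS and run on 20% denaturing PAGE with phosphorimaging.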

[2] = molecular target: Tyrosyl-DNA phosphodiesterase 1 (Homo sapiens, UniProt Q9NUW8); assay: Inhibition of TDP1 (unknown origin) using 5'-FAM-AGGATCTAAAAGACTT-BHQ-3' as substrate at 100 uM measured after 30 mins by fluorescence assay relative to control
Tyrosyl-DNA phosphodiesterase 1, sequence (Q9NUW8 whole entry): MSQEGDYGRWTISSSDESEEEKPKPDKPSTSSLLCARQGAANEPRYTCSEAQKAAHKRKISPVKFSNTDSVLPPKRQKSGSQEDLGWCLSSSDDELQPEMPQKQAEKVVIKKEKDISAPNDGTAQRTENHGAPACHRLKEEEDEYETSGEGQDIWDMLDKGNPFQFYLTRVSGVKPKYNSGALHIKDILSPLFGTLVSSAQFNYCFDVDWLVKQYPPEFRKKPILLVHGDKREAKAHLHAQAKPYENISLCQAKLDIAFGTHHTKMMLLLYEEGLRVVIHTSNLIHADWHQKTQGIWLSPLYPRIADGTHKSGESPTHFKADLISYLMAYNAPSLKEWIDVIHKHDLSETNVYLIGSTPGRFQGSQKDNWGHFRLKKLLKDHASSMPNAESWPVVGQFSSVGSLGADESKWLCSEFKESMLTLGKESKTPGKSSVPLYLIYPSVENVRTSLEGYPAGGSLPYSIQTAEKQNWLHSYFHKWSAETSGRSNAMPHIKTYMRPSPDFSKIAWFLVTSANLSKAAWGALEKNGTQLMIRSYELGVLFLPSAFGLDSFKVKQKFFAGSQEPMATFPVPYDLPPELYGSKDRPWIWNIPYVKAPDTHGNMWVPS

MCF7 [3] = assay: Cytotoxicity against human MCF-7 cells assessed as cell growth inhibition after 72 hrs by MTT assay; assay type: functional
Outline: (§1)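 Compounds predissolved in DMSO, tested in a five-dose series from 0.01 to 100 µM for 72 h, then read by MTT. Percent viability inhibition is taken against control, and GI50 is fitted by nonlinear regression.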

HCT-116 = assay: Cytotoxicity against human HCT-116 cells assessed as cell growth inhibition after 72 hrs by MTT assay; assay type: functional
Outline: (§2)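 Cells kept in RPMI 1640 or DMEM with 10% FBS at 37 °C, 5% CO2. Compounds predissolved in DMSO, tested in a five-dose series from 0.01 to 100 µM for 72 h, then read by MTT. Percent viability inhibition is taken against control, and GI50 is fitted by nonlinear regression.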

A549 = assay: Cytotoxicity against human A549 cells assessed as cell growth inhibition after 72 hrs by MTT assay; assay type: functional; outline: as §2
MCF7 [4] = assay: Cytotoxicity against human MCF-7/TDP1 cells assessed as cell growth inhibition after 72 hrs by MTT assay; assay type: functional
Outline: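 MCF-7/TDP1 is a TDP1-overexpressing line made by transfecting parental MCF-7, grown in RPMI 1640 or DMEM with 10% FBS at 37 °C, 5% CO2. DMSO-dissolved compounds tested at five doses from 0.01 to 100 µM, read by MTT. GI50 (mean ± SD, at least three repeats) fitted by nonlinear regression against control.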

DU-145 = assay: Cytotoxicity against human DU145 cells assessed as cell growth inhibition after 72 hrs by MTT assay; assay type: functional; outline: as §1
[5] = Resistance index,ratio of GI50 for growth inhibition of human MCF-7/TDP1 cells to GI50 for growth inhibition of human MCF-7 cells; assay type: functional
Outline: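 Resistance index is the MTT GI50 in TDP1-overexpressing MCF-7/TDP1 (transfected MCF-7) divided by the GI50 in parental MCF-7. GI50 values are mean ± SD of at least three experiments.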

Row | SMILES | inhibition [1] | inhibition [2] [%] | also measured
1 | CN(C)CCn1c(=O)c2cc3c(cc2c2ccc4cc5c(cc4c21)OCO5)OCO3 | 20% | – | –
2 | CN(C)CCn1c(=O)c2c3c(ccc2c2ccc4cc5c(cc4c21)OCO5)OCO3 | 20% | – | –
3 | CN(C)CCn1c(=O)c2cc(O)ccc2c2ccc3ccccc3c21 | 20% | 0 | –
4 | COc1cccc2c1c(=O)n(CCN(C)C)c1c3ccccc3ccc21 | inactive | – | –
5 | COc1ccc2c(=O)n(CCN(C)C)c3c4cc5c(cc4ccc3c2c1O)OCO5 | inactive | 0 | GI50 (MCF7 [3]): > 100000 nM
6 | COc1ccc2c(=O)n(CCN(C)C)c3c4ccccc4ccc3c2c1OC | inactive | 0 | –
7 | COc1cc2ccccc2c2c1c1ccccc1c(=O)n2CCN(C)C | inactive | 0 | –
8 | COc1cc2c(=O)n(CCN(C)C)c3c4ccccc4ccc3c2cc1OC | 25% | – | –
9 | COc1ccc2c(c1)c(=O)n(CCN(C)C)c1c3ccccc3ccc21 | 20% | – | –
10 | COc1cc2c(ccc3c4cc(OC)c(OC)cc4c(=O)n(CCN(C)C)c23)cc1O | 20% | – | –
11 | COc1cccc2c1c(=O)n(CCN(C)C)c1c3cc4c(cc3ccc21)OCO4 | 20% | 0 | –
12 | COc1ccc2c(=O)n(CCN(C)C)c3c4ccccc4ccc3c2c1 | 20% | – | –
13 | CC[C@@]1(O)C(=O)OCc2c1cc1n(c2=O)Cc2cc3ccccc3nc2-1 [CAMPTOTHECIN] | – | – | GI50 (HCT-116): 50 nM; GI50 (MCF7 [3]): 350 nM; GI50 (A549): 310 nM; GI50 (MCF7 [4]): 3210 nM
14 | COc1cccc2ccc3c4ccccc4c(=O)n(CCN(C)C)c3c12 | inactive | 0 | –
15 | COc1cc2c(=O)n(CCN(C)C)c3c4cc(O)c(O)cc4ccc3c2cc1OC | 50% | 0 | –
16 | CN(C)CCn1c(=O)c2cc(O)c(O)cc2c2ccc3cc4c(cc3c21)OCO4 | 20% | 0 | GI50 (DU-145): > 100000 nM
17 | CN(C)CCn1c(=O)c2ccccc2c2ccc3ccccc3c21 | 20% | 0 | –
18 | CN(C)CCn1c(=O)c2ccccc2c2ccc3cc4c(cc3c21)OCO4 | 20% | 0 | –
19 | CN(C)CCn1c(=O)c2c3c(ccc2c2ccc4ccccc4c21)OCO3 | 20% | – | –
20 | CN(C)CCn1c(=O)c2ccccc2c2ccc3cc(Br)ccc3c21 | 20% | 0 | –
21 | CN(C)CCn1c(=O)c2ccc(Cl)cc2c2ccc3cc4c(cc3c21)OCO4 | 75% | 0 | –
22 | CN(C)CCn1c(=O)c2cc(F)c(F)cc2c2ccc3cc4c(cc3c21)OCO4 | 75% | 0 | –
23 | COc1cccc2c(=O)n(CCN(C)C)c3c4ccccc4ccc3c12 | inactive | 0 | –
24 | COc1ccc2c(ccc3c4ccccc4c(=O)n(CCN(C)C)c23)c1 | 20% | 0 | –
25 | COc1cc2c(cc1OC(C)C)c(=O)n(CCN(C)C)c1c3cc4c(cc3ccc21)OCO4 | inactive | 0 | –
26 | COc1ccc2c(c1)c(=O)n(CCN(C)C)c1c3cc4c(cc3ccc21)OCO4 | Active | 0 | –

Row | SMILES | inhibition [1] | inhibition [2] [%] | also measured
27 | CN(C)CCn1c(=O)c2cc([N+](=O)[O-])ccc2c2ccc3cc4c(cc3c21)OCO4 | 75% | 0 | –
28 | COc1cc2ccc3c4c(OC)c(OC)ccc4c(=O)n(CCN(C)C)c3c2cc1OC | inactive | 0 | GI50 (HCT-116): > 100000 nM; GI50 (DU-145): > 100000 nM; GI50 (MCF7 [3]): > 100000 nM
29 | COc1cc2c(=O)n(CCN(C)C)c3c4cc5c(cc4ccc3c2cc1O)OCO5 | 20% | 0 | GI50 (MCF7 [3]): > 100000 nM; GI50 (A549): > 100000 nM
30 | COc1ccc2c(=O)n(CCN(C)C)c3c4cc5c(cc4ccc3c2c1OC)OCO5 | inactive | 0 | –
31 | COc1ccc2c(c1OC)c(=O)n(CCN(C)C)c1c3ccccc3ccc21 | inactive | 0 | –
32 | COc1ccc2ccc3c4ccccc4c(=O)n(CCN(C)C)c3c2c1 | 20% | 0 | –
33 | COc1cc2ccc3c4ccccc4c(=O)n(CCN(C)C)c3c2cc1OC | 20% | – | –
34 | COc1cc2ccc3c4cc(OC)c(OC)cc4c(=O)n(CCN(C)C)c3c2cc1O | < 20% | 0 | –
35 | COc1cc2c(=O)n(CCN(C)C)c3c4cc5c(cc4ccc3c2cc1OC(C)C)OCO5 | 20% | 0 | GI50 (HCT-116): 900 nM
36 | COc1cc2ccc3c4cc5c(cc4c(=O)n(CCN(C)C)c3c2cc1OC)OCO5 | < 20% | – | –
37 | COc1cccc2c1ccc1c3ccccc3c(=O)n(CCN(C)C)c21 | 20% | 0 | –
38 | CN(C)CCn1c(=O)c2ccc(F)cc2c2ccc3cc4c(cc3c21)OCO4 | 50% | 0 | –
39 | COc1cc2ccc3c4ccc5c(c4c(=O)n(CCN(C)C)c3c2cc1OC)OCO5 | 20% | 0 | –
40 | CN(C)CCn1c(=O)c2cc(F)ccc2c2ccc3cc4c(cc3c21)OCO4 | 75% | 0 | GI50 (A549): 7870 nM
41 | COc1cc2ccc3c4cc(OC)c(OC)cc4c(=O)n(CCN(C)C)c3c2cc1OC | < 20% | – | –
42 | COc1ccc2c(c1O)c(=O)n(CCN(C)C)c1c3cc4c(cc3ccc21)OCO4 | 20% | – | –
43 | COc1cc2c(=O)n(CCN(C)C)c3c4cc5c(cc4ccc3c2cc1OC)OCO5 | – | – | GI50 (HCT-116): 140 nM; GI50 (DU-145): 78 nM; GI50 (MCF7 [3]): 200 nM; GI50 (A549): 320 nM; GI50 (MCF7 [4]): 7420 nM; RatioGI50 [5]: 19.9
44 | CN(C)CCn1c(=O)c2cc(F)c(F)cc2c2ccc3ccccc3c21 | 50% | 0 | –
45 | COc1ccc2c(=O)n(CCN(C)C)c3c4cc5c(cc4ccc3c2c1)OCO5 | 75% | 0 | GI50 (MCF7 [3]): 200 nM
46 | COc1cc2c(cc1O)c(=O)n(CCN(C)C)c1c3cc4c(cc3ccc21)OCO4 | 20% | – | –
47 | COc1ccc2c(c1OC)c(=O)n(CCN(C)C)c1c3cc4c(cc3ccc21)OCO4 | inactive | 0 | –
48 | COc1cc2ccc3c4ccc(OC)c(OC)c4c(=O)n(CCN(C)C)c3c2cc1OC | inactive | 0 | GI50 (HCT-116): > 100000 nM
49 | CN(C)CCn1c(=O)c2cc(Br)ccc2c2ccc3cc4c(cc3c21)OCO4 | inactive | 0 | –
50 | COc1cc2c3ccccc3c(=O)n(CCN(C)C)c2c2ccccc12 | < 20% | – | –
51 | CN(C)CCn1c(=O)c2cc3c(cc2c2ccc4ccccc4c21)OCO3 | 25% | – | –
52 | CN(C)CCn1c(=O)c2ccc(C(F)(F)F)cc2c2ccc3cc4c(cc3c21)OCO4 | 50% | 0 | GI50 (DU-145): 1000 nM
